IC50, Kd and Bmax (fM bound (mg of protein)-1) data for 15 compounds are collected here from ChEMBL document CHEMBL1126857, “14 beta-[(p-nitrocinnamoyl)amino]morphinones, 14 beta-[(p-nitrocinnamoyl)amino]-7,8-dihydromorphinones, and their codeinone analogues: synthesis and receptor activity” (J Med Chem, 1993).

Molecules are shown by their SMILES.

Chain of Mu-type opioid receptor (P79350 whole entry): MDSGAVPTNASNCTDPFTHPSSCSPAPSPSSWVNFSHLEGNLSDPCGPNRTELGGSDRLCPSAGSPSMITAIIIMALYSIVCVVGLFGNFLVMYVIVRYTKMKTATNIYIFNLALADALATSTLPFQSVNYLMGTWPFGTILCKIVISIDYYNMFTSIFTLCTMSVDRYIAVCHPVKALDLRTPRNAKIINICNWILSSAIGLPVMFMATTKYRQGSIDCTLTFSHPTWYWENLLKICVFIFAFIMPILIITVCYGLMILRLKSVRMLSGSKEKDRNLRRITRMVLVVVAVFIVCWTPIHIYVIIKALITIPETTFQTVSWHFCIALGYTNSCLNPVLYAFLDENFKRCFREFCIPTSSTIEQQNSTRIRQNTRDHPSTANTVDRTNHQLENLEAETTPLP

The target of the first assay is Mu-type opioid receptor (Bos taurus, UniProt P79350). In words: Binding affinity against mu opioid receptor from calf frontal cortex. The procedure, abridged:
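Calf frontal cortex membranes (10 mg wet weight), prewashed and preincubated 15 min at 37 °C, in 50 mM Tris-HCl pH 7.5 with 10 mM MgSO4 and 0.5 mM EDTA. Competition against 0.8 nM [3H]DAMGO at eight ligand concentrations, 30 min at 37 °C, in triplicate. Nonspecific binding with 1 μM naloxone. Filtration, then scintillation counting; IC50 taken.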
With `CN1CCC23c4c5ccc(O)c4O[C@H]2C(=O)C=C[C@@]3(NC(=O)/C=C/c2ccc([N+](=O)[O-])cc2)C1C5` (some centres not stated), the IC50 was 1.45 nM. For `COc1ccc2c3c1O[C@@]1(C)C(=O)C=C[C@@]4(NC(=O)/C=C/c5ccc([N+](=O)[O-])cc5)C(C2)N(CC2CC2)CCC314` (some centres not stated), the IC50 was determined as 36.8 nM. The compound `COc1ccc2c3c1O[C@H]1C(=O)C=C[C@@]4(NC(=O)/C=C/c5ccc([N+](=O)[O-])cc5)C(C2)N(CC2CC2)CCC314` (some centres not stated) showed an IC50 of 1.45 nM. Same read-out and setting: under `O=C(/C=C/c1ccc([N+](=O)[O-])cc1)N[C@@]12C=CC(=O)[C@@H]3Oc4c(O)ccc5c4C31CCN(CC1CC1)C2C5` (some centres not stated) stands 7.8 nM; under `COc1ccc2c3c1O[C@@]1(C)C(=O)CC[C@@]4(NC(=O)/C=C/c5ccc([N+](=O)[O-])cc5)C(C2)N(C)CCC314` (some centres not stated), 104 nM. The compound `O=C(/C=C/c1ccc([N+](=O)[O-])cc1)N[C@@]12CCC(=O)[C@@H]3Oc4c(O)ccc5c4[C@@]31CCN(CC1CC1)[C@@H]2C5` showed an IC50 of 0.87 nM.

The compound `COc1ccc2c3c1O[C@H]1C(=O)C=C[C@@]4(NC(=O)/C=C/c5ccc([N+](=O)[O-])cc5)C(C2)N(C)CCC314` (some centres not stated) came in with an IC50 of 1.01 nM. `C[C@@]12Oc3c(O)ccc4c3C13CCN(CC1CC1)C(C4)[C@]3(NC(=O)/C=C/c1ccc([N+](=O)[O-])cc1)C=CC2=O` (some centres not stated) displayed an IC50 of 1.88 nM. Take `CN1CC[C@]23c4c5ccc(O)c4O[C@H]2C(=O)CC[C@@]3(NC(=O)/C=C/c2ccc([N+](=O)[O-])cc2)[C@H]1C5`: the IC50 stood at 0.28 nM. Still for that read-out and setting: with `COc1ccc2c3c1O[C@@]1(C)C(=O)C=C[C@@]4(NC(=O)/C=C/c5ccc([N+](=O)[O-])cc5)C(C2)N(C)CCC314` (some centres not stated) the figure was 36.2 nM; with `C[C@@]12Oc3c(O)ccc4c3C13CCN(CC1CC1)C(C4)[C@]3(NC(=O)/C=C/c1ccc([N+](=O)[O-])cc1)CCC2=O` (some centres not stated), 0.52 nM; with `COc1ccc2c3c1O[C@@]1(C)C(=O)CC[C@@]4(NC(=O)/C=C/c5ccc([N+](=O)[O-])cc5)C(C2)N(CC2CC2)CCC314` (some centres not stated), 32 nM. The compound `CN1CCC23c4c5ccc(O)c4O[C@@]2(C)C(=O)C=C[C@@]3(NC(=O)/C=C/c2ccc([N+](=O)[O-])cc2)C1C5` (some centres not stated) displayed a half-maximal inhibitory concentration (IC50) of 0.8 nM. Same read-out and setting: with `C[C@@]12Oc3c(O)ccc4c3C13CCN(CC1CC1)C(C4)[C@]3(NC(=O)CCc1ccc([N+](=O)[O-])cc1)CCC2=O` (some centres not stated) the figure was 24 nM; with `COc1ccc2c3c1O[C@H]1C(=O)CC[C@@]4(NC(=O)/C=C/c5ccc([N+](=O)[O-])cc5)C(C2)N(C)CCC314` (some centres not stated), 0.44 nM.

Target in a further assay: not listed separately
In words: Tested for its binding effect on [3H]- DAMGO in bovine striatal membrane at 20 nM. Format: functional, cell membranes, Bos taurus, Striatum. The procedure, abridged: (§1)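 Bovine striatal membranes (10 mg protein) pretreated 60 min at 25 °C with or without 20 nM ligand in 50 mM Tris-HCl pH 7.5, then washed by centrifugation five times. [3H]DAMGO saturation, 0.05–6.4 nM, 60 min at 25 °C, then filtration. Nonspecific binding with 10 μM naloxone; Bradford protein. Kd/Bmax by nonlinear regression; triplicate, three experiments.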
As to `C[C@@]12Oc3c(O)ccc4c3C13CCN(CC1CC1)C(C4)[C@]3(NC(=O)/C=C/c1ccc([N+](=O)[O-])cc1)CCC2=O` (some centres not stated), the Kd came out at 0.82 nM.

Tested on in another assay: not listed separately
In words: Bmax value expressed in (f mol bound)/mg of protein. The procedure, abridged: as §1
The compound `C[C@@]12Oc3c(O)ccc4c3C13CCN(CC1CC1)C(C4)[C@]3(NC(=O)/C=C/c1ccc([N+](=O)[O-])cc1)CCC2=O` (some centres not stated) displayed a Bmax (fM bound (mg of protein)-1) of 100.

A word on the IC50: it is the point on the concentration scale where inhibition reaches its midpoint. Low readings indicate inhibition by little substance, high ones a need for much substance. Broadly, the Kd is a measure of binding affinity in units of concentration. A low value points to tighter binding.
